The text below walks through data of the EternaBench riboswitch data.

As a reminder, the apparent Kd is the concentration giving half-maximal binding under the conditions of the assay.

In this data set the test system is MS2 coat protein. In words: apparent Kd, MS2 coat protein; higher = weaker binding; RNA-MaP array; FMN 200 µM where present. Summed up:
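Designs were transcribed by stalled E. coli RNA polymerase on Illumina sequencing-chip clusters. They were titrated with SNAP-549-labelled MS2 coat protein from 0.7 or 1.5 nM, doubling to 3 µM, in 100 mM Tris-HCl pH 7.5, 80 mM KCl, 4 mM MgCl2, BSA, DTT, yeast tRNA and Tween-20, without and then with constant ligand. The apparent Kd is the median of filtered per-cluster fits after normalisation of green signal to red-channel RNA signal and control-cluster median Fmax.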

Setting [1] is: designed as: OFF switch for flavin mononucleotide, no ligand.
Where [2] appears, read: ligand present: flavin mononucleotide, designed as: OFF switch for flavin mononucleotide.
Where [3] appears, read: designed as: ON switch for flavin mononucleotide, no ligand.
Where [4] appears, read: ligand present: flavin mononucleotide, designed as: ON switch for flavin mononucleotide.

As to “UUCCUGGUGUAGAAGGAGGCCGAGCUCAAGCGGACGUCCUGAAUUGCGGGCCUAGGAUAUACAUGAGGAUCACCCAUGUACGGA”, the “apparent Kd” value under setting [1] stood at 0.0398 µM and the “apparent Kd” value under setting [2] was determined as 0.111 µM.
Take “GGCGCAGCGGAGAAGGACGUGGCUCGCCACCACGUAGGAUAUCCCUGUGUACCGAAUUGUUACAUGAGGAUCACCCAUGUGGAC”: the “apparent Kd” value by setting is: under setting [3], 0.00616 µM; under setting [4], 0.00628 µM.
In the same order, the values of “AAUUUAAUACAUGAGGAUCACCCAUGUAAUACUUGUAAGAUCAAGGAUAUCAGCUCGUUUAGAGCUGAGAAGGUGAUCACAUGU” are 0.0582 µM and 0.198 µM.
Consider “GGCGUGUGAGGAUAUCUGAUGUCUAACUUCGGUUAGACAUCAGAGAAGGCACAUGAGGAUCACCCAUGUCCGCC”, for which the “apparent Kd” value is, setting by setting: under setting [1], 0.0675 µM; under setting [2], 0.0619 µM.
Turning to “UGAAACUACGAGAAGGACAUGUGGUCCUUCAGUUACAUGAGGAUCACCCAUGUAGGAUAUCGUAGUUUCAGGAUCGUGAGAUCG”, the “apparent Kd” value by setting is: under setting [1], 0.0347 µM; under setting [2], 0.0104 µM.
Regarding “ACCUCACAUGAGGAUCACCCAUGUCAGGAUAUCUUUUAAAACAGCAAUCCUGUCGCUGAGAGAAGGGACAUUAA”, the “apparent Kd” value reads like this: under setting [1], 0.0276 µM; under setting [2], 0.0356 µM.
As for “GCCAGUUAUGUAGGAUAUGCGCGGCGAGCCUGUGCAGAAGGACAUGAGGAUCACCCAUGUGUUGCGGUCUGAGUACUGAUCGCU”, the “apparent Kd” value by setting is: under setting [1], 0.03 µM; under setting [2], 0.221 µM.
On to “AGAUUUGUACAUGAGGAUCACCCAUGUUAAUAGGUGUUUGUCAGAAGGCAUUAAGAGAGAAUUAAUGAGGAUAUGAAGUUUCAU”, for which the “apparent Kd” value under setting [3] came out at 0.0592 µM and the “apparent Kd” value under setting [4] worked out at 0.0362 µM.
On to “ACUAUACGAGGAUAUACUGACGGGCCUCAGGCAUCCAUCAGACAUGAGGAUCACCCAUGUAGAAGGCGUAUACU”, for which the “apparent Kd” value by setting is: under setting [1], 0.0561 µM; under setting [2], 0.158 µM.
The like results for “ACUGUUAGAGUCUUCCUUAUCACAUGAGGAUCACCCAUGUGGAGAAGGGACUGUAUCGUUAUCAGUUAGGAUAUCCAUGUGUGC” were, in that order, 0.00462 µM and 0.00472 µM.
In the case of “AAAAAAAAAACUGAGGAUAUCAGGGAUGGUACAUGAGGAUCACCCAUGUUGGCGGGCGAAGAAACUGAGAAGGCAGAAAAAAAAAA”, the “apparent Kd” value is, setting by setting: under setting [3], 0.114 µM; under setting [4], 0.111 µM.
Consider “AACUACCCGUCAGGAUAUCGCCGUAGGUCCUCGGGUCUCGCCGUCAUACAUGAGGAUCACCCAUGUGAGAAGGGACGGGUUUCA”, for which the “apparent Kd” value worked out at 0.0209 µM under setting [1] and 0.137 µM under setting [2].
In the case of “AGUAACAGAGGAUAUACUAUUUUAUGUGUUUAUUGUUUUGAACAUGAGGAUCACCCAUGUAGAAGGCUGAAUAA”, the “apparent Kd” value runs as follows: under setting [1], 0.0244 µM; under setting [2], 0.028 µM.
The like results for “GAAUAAUUGAUCCUUUUUUAUUACAUGAGGAUCACCCAUGUGCAGGAUAUCGAUUAUUAUAGUUUCGAGAAGGGCAAGAACUAU” were, in that order, 0.0275 µM and 0.128 µM.
Turning to “AAUAUAUUAAGUGAGGAUAUCAUAGAAAAAACAUGAGGAUCACCCAUGUGGGAAACCUGGUCGGGUGAGAAGGCACUUAAUAUAU”, the “apparent Kd” value was determined as 0.992 µM under setting [3] and 0.0884 µM under setting [4].
On to “UCGAAACAUGAGGAUCACCCAUGUGCUCACGACAUAGGAUAUACUAGCUCGAAGAGCUGCGUAGAAGGGUGAAGUG”, for which the “apparent Kd” value is, setting by setting: under setting [3], 0.0459 µM; under setting [4], 0.0268 µM.
Consider “CUCUUGUCAGGAUAUCUUACAUAACAAUCGUAGUUACCAUUGGAGAAGGGACAUGAGGAUCACCCAUGUUAGCC”, for which the “apparent Kd” value was determined as 0.0238 µM under setting [1] and 0.0465 µM under setting [2].
As to “UUACCUCAUGAGAAGGACAUGAGGAUCACCCAUGUAGGAUAUCGUGGGAGACUGGUAUUGAAUCUUCGGAUUCAAUACCAGUCU”, the “apparent Kd” value runs as follows: under setting [3], 0.375 µM; under setting [4], 0.0297 µM.
For the sequence “UCUGCAUAGUCAGGAUAUGCAAAAUUUAUUUUCUUCGGAAAAUAAAUAACAUGAGGAUCACCCAUGUAGAAGGGACUGUGCAGA”, the “apparent Kd” value under setting [1] came to 0.0169 µM and the “apparent Kd” value under setting [2] is 0.0147 µM.
“UCAGAUGUACAUGAGGAUCACCCAUGUCAUAUGCCCGUGACACAGGAUAUCCAGGAUAGGCCAAAGGAGAAGGGUGAUCCGCGG”: the “apparent Kd” value is, setting by setting: under setting [3], 0.103 µM; under setting [4], 0.158 µM.
Turning to “GGAUAGGACAGAGGAUAUACGUGCUAGAGAUACUAGCAAAAUUUCCUCACAUGAGGAUCACCCAUGUAGAAGGCUGUCAUAUCG”, the “apparent Kd” value runs as follows: under setting [1], 0.0148 µM; under setting [2], 0.306 µM.
For the sequence “GCUGCAUAUGAGAAGGCGAUCAUGAAACAUGAUCGAGGAUAUCAUGUAAACAUGAGGAUCACCCAUGUAUGGGUAUUAAGCAGC”, the “apparent Kd” value stood at 0.282 µM under setting [3] and 0.0505 µM under setting [4].
“GGAGCACACAUUAACAUGAGGAUCACCCAUGUCAAAAGACAUGAGGAUAUGGAUCCGAAAAGCAUCCAGAAGGCAUGGUGCUCC”: the “apparent Kd” value stood at 0.567 µM under setting [3] and 0.184 µM under setting [4].
Consider “UGUUUUCAUGUAGGAUAUGCUUGUCGUAGAUACGCAGAAGGACAUGAGGAUCACCCAUGUUAAAGCGUCAGAGUAUAGAUUCUU”, for which the “apparent Kd” value is, setting by setting: under setting [1], 0.0179 µM; under setting [2], 0.0456 µM.
The like results for “UGUGCGUUGAUCUUCGAUCGGAGUACAUGAGGAUCACCCAUGUAGGAUAUUCAAAGACGCAGAUAGAAGAAGGACAUCGGUUUA” were, in that order, 0.0119 µM and 0.0111 µM.
In the same order, the values of “ACCUUACAUGAGGAUCACCCAUGUUAGGAUAUCUCGCUUGCGCUGUCACAGCGCAAGCAGAGAAGGGACGCGGG” are 0.0352 µM and 0.0409 µM.
In the same order, the values of “GGUUGGCGAGGAUAUACAUGAGGAUCACCCAUGUGGUCCUAAGAUAAAAUAGACCUUUGUAGAAGGCGCGGGUC” are 0.136 µM and 0.122 µM.
Take “UUGUUGUAUGUAGGAUAUGCAUAUUGUUAUUAUGCAGAAGGACAUGAGGAUCACCCAUGUAUAUUAUUAUUAUAUGUUAUAUAU”: the “apparent Kd” value reads like this: under setting [1], 0.0235 µM; under setting [2], 0.0278 µM.
In the same order, the values of “AGAACUGAUAGAGGAUAUGUUUUACAUGAGGAUCACCCAUGUGUACAAGGAUCAAUAUAUUUGUUACAGAAGGCUAUUAGUGAG” are 0.0118 µM and 0.0187 µM.
As for “GGGUACAUCGGAGGAUAUCAUGUAAAUACAUGAGGAUCACCCAUGUCGGUGGAGACAUCGGAGAUUGAGAAGGCCGAUGUACCG”, the “apparent Kd” value under setting [4] is 0.0127 µM.
As to “UUAUUUAUACAAGGAUAUCAAUUAUAUACAAUUCCUACAUGAGGAUCACCCAUGUUUUAUUUUUUUGAGAAGGUGUAUUGUCUG”, the “apparent Kd” value is, setting by setting: under setting [3], 0.0301 µM; under setting [4], 0.0328 µM.
For the sequence “ACGACGAAAGUCGAACGAUGAUCGAGAAGGACAUGAGGAUCACCCAUGUUCCCUGUAACAGGCAUGUAGGAUAUCGAUCAUCGA”, the “apparent Kd” value under setting [1] came out at 0.00399 µM and the “apparent Kd” value under setting [2] was 0.00718 µM.
For “GCUGCAUAGGCAGGAUAUGCAAUAAUUCGAAUAAAAUAUAACGGAUUAACAUGAGGAUCACCCAUGUAGAAGGGCCUGUGCAGU”, the “apparent Kd” value reads like this: under setting [1], 0.00573 µM; under setting [2], 0.00549 µM.
In the same order, the values of “AUCAUUCGUGUAGGAUAUGCGUGGCGAAGCUAUGCAGAAGGACAUGAGGAUCACCCAUGUCUUUCUGUCUGUGUACAGACAGGA” are 0.0222 µM and 0.0948 µM.
“UGUACUAUAAGGUUAAUUGUAUAUUGAGAAGGCAUACACAUGAGGAUCACCCAUGUAACAUGGAAUGAGGAUAUCAUUAUGUAC”: the “apparent Kd” value turned out to be 0.0173 µM under setting [3] and 0.0144 µM under setting [4].
With “AUUAUGUUAGGAUAUGCUUAUGGUGGAUAGUCCAAUAUGGUGCAGAAGGGACAUGAGGAUCACCCAUGUACUGA”, the “apparent Kd” value runs as follows: under setting [1], 0.0832 µM; under setting [2], 0.0903 µM.
In the same order, the values of “CGCUGAGCGGUGAGGAUAUCGUGUUCGAAAGAACGUGAGAAGGCACAUGAGGAUCACCCAUGUGAUCCUCAUCG” are 0.0171 µM and 0.0281 µM.
For the sequence “GUGCUCGUGUGAGGAUAUGCUUCCGUUUCGGCUGCAGAAGGUACUAUUAUACAUGAGGAUCACCCAUGUCUCUUUUCUUCGGUG”, the “apparent Kd” value was 0.0331 µM under setting [3] and 0.0337 µM under setting [4].
In the case of “AAGUCGAGCGUGAGGAUAUCGUUUGAACGACAGAGCGAGAAGGCACAUGAGGAUCACCCAUGUGAUUAAGCUCG”, the “apparent Kd” value runs as follows: under setting [1], 0.0156 µM; under setting [2], 0.0199 µM.
In the same order, the values of “GUGAAGUAAGGAUAUACAUGAGGAUCACCCAUGUAAGGGAAGGUGAUGGGAGUAGAUAGUAGAAGGUACGAGGA” are 0.12 µM and 0.0819 µM.
For the sequence “GGAGCGAGCACAGGAUAUAGGCUAAAGGCUAGUCUAGAAGGGUGGGAUCAGACAUGAGGAUCACCCAUGUGUGUUUUUGCUCCA”, the “apparent Kd” value runs as follows: under setting [3], 0.0863 µM; under setting [4], 0.686 µM.
In the same order, the values of “CUACAUGAGGAUCACCCAUGUGCACGCCAGAUCGGUGUGCGCAGAAGGGCCAUGGAGAAAGCCAGGCAGGAUAUGCAAAGGGCU” are 0.353 µM and 0.162 µM.
With “ACAUGAGGAUCACCCAUGUUAUAUGGGAAUUAAUUUAUUUGUAGAAGGAUGUUUUCUUGUUAGUCAUAGGAUAUACUAUUAAAU”, the “apparent Kd” value under setting [1] came out at 0.255 µM and the “apparent Kd” value under setting [2] was determined as 0.158 µM.
The like results for “UGAGCCUCGUGAGGAUAUACAUGAGGAUCACCCAUGUAAAUGAAAGAUAGCUCGAAACGAGCAAAGUAGAAGGCACGAGGCUCA” were, in that order, 0.0171 µM and 0.0272 µM.
The like results for “UAAGUCGAGAAGAUAAUAAUGAAUACAUGAGGAUCACCCAUGUAGGAUAUGCAGUGGAAUACACUGCAGAAGGACAUACUCGAC” were, in that order, 0.0143 µM and 0.0169 µM.
The like results for “GGGAUUAAGGCAGGAUAUCCGGGUUGGCCUCGACAUGAGGAUCACCCAUGUGGAGAAGGGCCGAUUGCCCGUAGGGUGAUCAAG” were, in that order, 0.274 µM and 0.108 µM.
As for “GUCAGCUCGUGAGGAUAUAUAACACUGCUUCGGCAGUGUAUUAAGAUCACAUGAGGAUCACCCAUGUAGAAGGCACGAGCUGAU”, the “apparent Kd” value by setting is: under setting [1], 0.00504 µM; under setting [2], 0.00894 µM.
For “AGAUGGUAGAGAGGAUAUCAUGUGCUGACAUGAGGAUCACCCAUGUAGGGACGUCGGUCCAAUUAUGAGAAGGCUCUACCAUCA”, the “apparent Kd” value runs as follows: under setting [3], 0.0817 µM; under setting [4], 0.0508 µM.
